Calls of active or inactive are those of the source. The rule behind the calls is not given here.
What was measured:
Mus musculus [1] = assay: Antidiabetic activity in db/db C57BLKS/J-m +/+ Leprdb mouse assessed as reduction of glucose level at 10 mg/kg, po qd for 10 days measured on 11 relative to control; format: functional; design: scale not given: the % may be the effect or the level left
Outline: (§1)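 Male db/db (C57BLKS/J-m +/+Leprdb) mice, 12−13 weeks old, seven per group, chow and water freely available; once-daily oral gavage in 0.25% methylcellulose vehicle for 11 days. Tail blood drawn just before next dose on days 0, 4, 7 and 11 for plasma glucose. Value is percent correction versus vehicle control; mean of n = 7; rosiglitazone 10 mpk positive control.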

[2] = molecular target: T1, Peroxisome proliferator-activated receptor gamma (Homo sapiens) (UniProt P37231); assay: Agonist activity at human PPARgamma expressed in COS-1 cells co-expressing with Gal4 by transactivation assay relative to rosiglitazone; format: functional, cell-based
T1 sequence (whole entry): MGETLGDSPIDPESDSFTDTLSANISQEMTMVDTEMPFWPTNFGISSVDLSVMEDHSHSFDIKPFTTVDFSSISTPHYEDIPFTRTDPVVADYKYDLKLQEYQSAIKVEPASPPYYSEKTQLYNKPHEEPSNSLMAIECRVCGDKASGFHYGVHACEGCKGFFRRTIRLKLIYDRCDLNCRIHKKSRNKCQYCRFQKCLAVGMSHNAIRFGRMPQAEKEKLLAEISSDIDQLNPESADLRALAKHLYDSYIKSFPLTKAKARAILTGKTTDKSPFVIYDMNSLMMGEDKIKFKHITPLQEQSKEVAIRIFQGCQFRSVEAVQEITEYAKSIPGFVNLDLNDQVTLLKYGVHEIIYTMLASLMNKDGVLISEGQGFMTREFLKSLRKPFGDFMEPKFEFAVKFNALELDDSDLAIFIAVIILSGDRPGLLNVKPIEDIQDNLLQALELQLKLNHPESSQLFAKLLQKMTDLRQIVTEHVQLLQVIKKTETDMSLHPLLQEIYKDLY
Outline: (§2)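 GAL4-PPAR chimeric receptor transactivation in transiently co-transfected COS-1 cells with a GAL4-responsive reporter; potency as EC50 and maximum activation expressed relative to rosiglitazone; triplicate, mean reported.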

[3] = molecular target: T1, Peroxisome proliferator-activated receptor gamma (Homo sapiens); assay: Binding affinity to human wild type PPARgamma LBD expressed in COS1 cells co-expressing GAL4 by scintillation proximity assay; format: cell-based; details: COS-1
COS-1 = assay: Binding affinity to human PPARgamma LBD Y473A mutant expressed in COS1 cells co-expressing GAL4 by scintillation proximity assay; format: cell-based
[4] = Oral bioavailability in rat at 2 mg/kg by LC-MS/MS analysis; format: ADME, organism-based; details: in vivo
Outline: (§3)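 Rat pharmacokinetics: 2 mpk oral in 5% methylcellulose, 0.5 mpk iv in ethanol/PEG400/water (1/4/5). Blood sampled at set intervals; plasma acidified with 0.5 M formate buffer pH 3.0, acetonitrile-precipitated, quantified by LC−MS−MS against spiked control-plasma calibration curves.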

Mus musculus [5] = assay: Antidiabetic activity in db/db C57BLKS/J-m +/+ Leprdb mouse assessed as reduction of glucose level at 30 mg/kg, po qd for 10 days measured on 11 relative to control; format: functional; design: scale not given: the % may be the effect or the level left; outline: as §1
Rattus norvegicus [6] = assay: Plasma clearance in rat at 0.5 mg/kg, iv and 2 mg/kg, po by LC-MS/MS analysis; format: ADME, organism-based; details: in vivo; outline: as §3
[7] = molecular target: T2, Peroxisome proliferator-activated receptor gamma (Homo sapiens, UniProt P37231); assay: Partial agonist activity at human PPARgamma LBD assessed as activation of Src-1 by HTRF assay; format: functional
T2 sequence (P37231 whole entry): T1 sequence (whole entry)

[8] = molecular target: T2, Peroxisome proliferator-activated receptor gamma; assay: Partial agonist activity at human PPARgamma LBD assessed as activation of PBP by HTRF assay; format: functional
Rattus norvegicus [9] = assay: Dose normalized AUC in rat at 2 mg/kg, po by LC-MS/MS analysis; format: ADME, organism-based; design: dose 2 mg/kg, route oral; details: in vivo; outline: as §3
[10] = molecular target: T2, Peroxisome proliferator-activated receptor gamma; assay: Partial agonist activity at human PPARgamma LBD assessed as activation of PGC1 by HTRF assay; format: functional
[11] = molecular target: T3, Peroxisome proliferator-activated receptor delta (Homo sapiens, UniProt Q03181); assay: Binding affinity to PPARdelta by scintillation proximity assay
T3 sequence (Q03181 whole entry): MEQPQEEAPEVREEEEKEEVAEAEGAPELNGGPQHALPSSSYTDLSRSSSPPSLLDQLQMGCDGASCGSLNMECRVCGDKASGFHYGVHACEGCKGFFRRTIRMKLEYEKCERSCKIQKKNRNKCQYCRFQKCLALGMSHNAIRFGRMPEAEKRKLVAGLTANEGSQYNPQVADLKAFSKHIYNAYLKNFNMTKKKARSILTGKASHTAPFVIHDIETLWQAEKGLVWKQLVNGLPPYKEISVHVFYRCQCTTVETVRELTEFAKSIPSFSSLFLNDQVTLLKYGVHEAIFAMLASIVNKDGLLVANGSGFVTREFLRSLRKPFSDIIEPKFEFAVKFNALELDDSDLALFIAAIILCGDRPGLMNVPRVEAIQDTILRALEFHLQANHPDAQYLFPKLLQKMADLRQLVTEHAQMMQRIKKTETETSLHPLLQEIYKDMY
Outline: (§4)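 Scintillation proximity binding assay on PPAR receptors giving IC50; mean of three determinations.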

[12] = Half life in rat at 0.5 mg/kg, iv and 2 mg/kg, po by LC-MS/MS analysis; format: ADME, organism-based; details: in vivo; outline: as §3
[13] = Drug uptake in db/db C57BLKS/J-m +/+ Leprdb mouse at 10 mg/kg, po qd for 10 days measured in day 11 by LC-MS/MS analysis; format: ADME, organism-based; design: dose 10 mg/kg, route oral; details: in vivo
Outline: (§5)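 Male db/db (C57BLKS/J-m +/+Leprdb) mice aged 12−13 weeks, seven per group, gavaged once daily with compound in 0.25% methylcellulose vehicle. Total compound exposure measured at study end: plasma acidified with 0.5 M formate buffer pH 3.0, protein precipitated with acetonitrile, quantified by LC−MS−MS against calibration curves in control plasma.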

[14] = molecular target: T2, Peroxisome proliferator-activated receptor gamma; assay: Partial agonist activity at human PPARgamma LBD assessed as activation of CBP1-453 by HTRF assay; format: functional
[15] = molecular target: T2, Peroxisome proliferator-activated receptor gamma; assay: Agonist activity at human PPARgamma expressed in COS-1 cells co-expressing with Gal4 by transactivation assay; format: functional, cell-based; outline: as §2
[16] = molecular target: T2, Peroxisome proliferator-activated receptor gamma; assay: Binding affinity to human PPARgamma by scintillation proximity assay; outline: as §4
[17] = molecular target: T4, Peroxisome proliferator-activated receptor alpha (Homo sapiens, UniProt Q07869); assay: Binding affinity to human PPARalpha expressed in COS-1 by scintillation proximity assay; outline: as §4
T4 sequence (Q07869 whole entry): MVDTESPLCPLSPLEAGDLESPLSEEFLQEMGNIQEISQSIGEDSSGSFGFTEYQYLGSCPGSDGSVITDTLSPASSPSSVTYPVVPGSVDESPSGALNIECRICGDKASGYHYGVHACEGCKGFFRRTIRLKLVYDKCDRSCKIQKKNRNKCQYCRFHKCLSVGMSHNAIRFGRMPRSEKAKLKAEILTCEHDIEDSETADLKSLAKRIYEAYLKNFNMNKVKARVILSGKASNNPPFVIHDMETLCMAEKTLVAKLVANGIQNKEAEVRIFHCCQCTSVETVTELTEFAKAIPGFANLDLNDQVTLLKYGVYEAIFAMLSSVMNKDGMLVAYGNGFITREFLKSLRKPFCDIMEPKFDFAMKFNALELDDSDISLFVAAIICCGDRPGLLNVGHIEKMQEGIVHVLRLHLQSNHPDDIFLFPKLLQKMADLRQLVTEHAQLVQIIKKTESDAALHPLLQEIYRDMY

Mus musculus [18] = assay: Toxicity in db/db C57BLKS/J-m +/+ Leprdb mouse assessed as increase in water content of epididymal fat pad at 10 to 50 mg/kg, po qd for 10 days measured on day 11 by vaccum drying method; format: organism-based; design: dose 10-50 mg/kg, route oral; details: in vivo, 240 h
Outline: (§6)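 Male db/db mice, seven per group, gavaged daily in 0.25% methylcellulose; after day 11 dosing epididymal fat pads excised, weighed, vacuum centrifugal-dried over 24 h, reweighed to give water content; mean of seven determinations.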

Rattus norvegicus [19] = assay: Antidiabetic activity in obese insulin resistant Zucker fa/fa rat assessed as decrease in triglyceride level in plasma at 1 to 100 mg/kg qd for 7 days; format: functional, organism-based
Outline: (§7)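 Obese insulin-resistant Zucker fa/fa rats (n = 8) dosed daily for 7 days with vehicle or compound. Tail-nick blood taken 1 day before dosing and 1 day after the seventh dose; plasma insulin by rat insulin RIA, free fatty acids and triglyceride by enzymatic kits per manufacturer instructions.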

Rattus norvegicus [20] = assay: Antidiabetic activity in obese insulin resistant Zucker fa/fa rat assessed as decrease in free fatty acids level in plasma at 1 to 100 mg/kg qd for 7 days; format: functional, organism-based; outline: as §7
[21] = AUC in db/db C57BLKS/J-m +/+ Leprdb mouse at 10 mg/kg, po qd for 10 days measured on day 11; format: ADME, organism-based; design: dose 10 mg/kg, route oral; details: plasma; outline: as §5
Rattus norvegicus [22] = assay: Antidiabetic activity in obese insulin resistant Zucker fa/fa rat assessed as decrease in insulin level in plasma at 1 to 100 mg/kg qd for 7 days; format: functional, organism-based; outline: as §7
Mus musculus [23] = assay: Toxicity in po dosed db/db C57BLKS/J-m +/+ Leprdb mouse assessed as increase in water content of epididymal fat pad administered qd for 10 days measured on day 11 by vaccum drying method; format: organism-based; details: in vivo, 240 h; outline: as §6
Rattus norvegicus [24] = assay: Antidiabetic activity in obese insulin resistant Zucker fa/fa rat assessed as decrease in insulin level in plasma administered qd for 7 days
Mus musculus [25] = assay: Antidiabetic activity in db/db C57BLKS/J-m +/+ Leprdb mouse assessed as reduction of glucose level at 20 mg/kg, po qd for 10 days measured on 11 relative to control; format: functional; design: scale not given: the % may be the effect or the level left; outline: as §1

Compound | Emax [2] [%] | bioavailability [4] [%] | clearance (Rattus norvegicus [6]) [mL/min/kg] | EC50 [7] [µM] | EC50 [8] [nM] | AUC/dose (Rattus norvegicus [9]) [µM·kg·h/mg] | EC50 [10] [nM] | IC50 [11] [µM] | half-life [12] [min] | AUC at 240 h [13] [µM·h] | EC50 [14] [µM] | EC50 [15] [nM] | IC50 [16] [nM] | IC50 [17] [µM] | other results
C[C@]1(c2cccc(Cn3c(=O)n(-c4noc5cc(Cl)ccc45)c4ccccc43)c2)OC(=O)NC1=O | 101 |  |  |  |  |  |  |  |  |  |  |  |  |  | Activity (Mus musculus [1]): 84%; Activity [3]: Active; Activity (COS-1): Active
COc1ccc2c(-n3c(=O)n(Cc4ccc(Cl)c(O[C@H](C)C(=O)O)c4)c4ccccc43)noc2c1 | 31 | 48 | 11.4 | > 50 | 3 | 1.5 | 2 | > 50 | 300 | 576 | > 50 | 28.1 | 6.9 | > 50 | Activity (Mus musculus [5]): 39%
COc1ccc2c(-n3c(=O)n(Cc4cc(O[C@H](C)C(=O)O)ccc4Cl)c4ccccc43)noc2c1 | 50 | 97 | 7.3 | > 50 | 11 | 5 | 8 | > 50 | 414 |  | 0.011 | 51.1 | 13.7 | > 50 | Activity (Mus musculus [5]): 30%
C[C@@H](Oc1cc(Cn2c(=O)n(-c3noc4cc(Cl)ccc34)c3ccc(C(F)(F)F)cc32)ccc1Cl)C(=O)O | 32 |  |  | > 50 | > 50000 |  | 3240 | > 50 |  |  | > 50 | 200 | 68 | > 50 | 
C[C@]1(c2cccc(Cn3c(=O)n(-c4noc5cc(Cl)ccc45)c4ccccc43)c2)OC(O)=NC1=O |  | 117 | 26.5 |  |  | 1.9 |  | > 50 | 180 | 1160 |  | 102 | 49.1 | > 50 | Activity (Mus musculus [18]): Non-toxic
CN(CCOc1ccc(CC2SC(=O)NC2=O)cc1)c1ccccn1 (stereo unspecified) [ROSIGLITAZONE] |  |  |  |  |  |  |  |  |  |  |  |  |  |  | Activity (Mus musculus [1]): 60%; Activity (Rattus norvegicus [19]): Active; Activity (Rattus norvegicus [20]): Active; AUC at 240 h [21]: 220 µM·h; Activity (Rattus norvegicus [22]): Active; Activity [3]: Active; Activity (COS-1): inactive; Activity (Mus musculus [23]): Dose-dependent effect; ED50 (Rattus norvegicus [24]): 312 µM·h
COc1ccc2c(-n3c(=O)n(Cc4cc([C@@]5(C)OC(=O)NC5=O)ccc4Cl)c4ccccc43)noc2c1 | 26 | 49 | 29.7 | > 50 | 1820 | 0.8 | 2 | > 50 | 228 | 104 | > 50 | 9.1 | 9.9 | > 50 | Activity (Mus musculus [25]): 29%
